TDP2 absorb = human TDP2 enzyme inhibitors, primary screen, biochemical, epi absorbance, recombinant enzyme; T5PNP hydrolysis, p-nitrophenol absorbance 415 nm; Tyrosyl-DNA phosphodiesterase 2 (Homo sapiens), O95551; hit rate 0.34% among 370,000; inhibition, % at 12.8 µM; AID 720702, 2013;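 active = inhibition above the mean of all tested compounds plus 3 SD, set per campaign, cut at about 25% in these data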;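 also: 0% = DMSO with enzyme and 100% = buffer with substrate but no TDP2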
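System – recombinant human TDP2 · Amount – 120 nM TDP2 per well · Buffer or medium – Mg2+-containing Tris-HCl buffer, pH 7.5 · Reagent – T5PNP substrate, 5 mM · Dosing – 12.8 µM single point, 1% DMSO · Incubation – 2 h at 37 °C · Measured by – epi absorbance · Read-out basis – percent inhibition · Benchmarks – high control without enzyme, low control DMSO plus TDP2 · Repeats – singlicate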
LEDGF integ inh = blockers of LEDGF/p75-dependent integrase strand transfer – biochemical, TR-FRET, high throughput, primary screen; AID 743269, 2014; TR-FRET IN-LEDGF/p75 DNA integration, Eu/Cy5; inhibition, % at 3.7 µM; hit rate 0.64% among 370,000; HIV-1 integrase (with human LEDGF/p75);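 active = inhibition above the screen-wide mean plus 3 SD, cut at about 13% in these data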;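 also: signal is the Cy5 over europium emission ratio at 671 and 618 nm; 0% = plate median of compound wells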
MBD2 inh = inhibitors of MBD2 binding to methylated DNA, primary screen, biochemical, TR-FRET, DNA-binding domain, human | MBD2 binding to methylated oligonucleotide | Methyl-CpG-binding domain protein 2 (Homo sapiens), Q9UBB5 | inhibition, % at 4.4 µM | hit rate 0.31% among 370,000; in the data active = inhibition above about 13%
Target sequence (Q9UBB5 whole entry, looked up, the tested form may be a part): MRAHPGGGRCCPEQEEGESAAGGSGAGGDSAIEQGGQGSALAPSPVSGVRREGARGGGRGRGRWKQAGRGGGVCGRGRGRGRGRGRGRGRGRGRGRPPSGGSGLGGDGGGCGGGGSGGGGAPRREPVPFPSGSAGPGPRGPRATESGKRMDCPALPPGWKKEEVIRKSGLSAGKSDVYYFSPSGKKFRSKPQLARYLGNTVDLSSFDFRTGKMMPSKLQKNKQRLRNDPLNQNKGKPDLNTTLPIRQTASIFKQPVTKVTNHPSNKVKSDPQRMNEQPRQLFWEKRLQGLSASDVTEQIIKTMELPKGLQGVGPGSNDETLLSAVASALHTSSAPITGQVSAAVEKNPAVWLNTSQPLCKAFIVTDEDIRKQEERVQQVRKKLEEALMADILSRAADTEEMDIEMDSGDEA
UHRF1 MBD2 ctr = UHRF1 methylated DNA binding inhibitors, primary screen, counter-screen for MBD2 inhibitor project, biochemical, TR-FRET, human UHRF1, single concentration; AID 687016, 2013; E3 ubiquitin-protein ligase UHRF1 (Homo sapiens), Q96T88; inhibition, % at 4.4 µM; UHRF1 binding to methylated oligo; hit rate 0.75% among 370,000; in the data active = inhibition above about 21%;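 also: UHRF1 SRA domain binding a hemimethylated CpG hairpin DNA probe; 0% = median of test compound wells and 100% = reference inhibitor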
NSD2 inh = NSD2 histone methyltransferase inhibitors, primary screen, biochemical, AlphaScreen, single concentration, set 2. Histone-lysine N-methyltransferase NSD2 (Homo sapiens), O96028. NSD2 peptide methylation, 120 min. inhibition, % at 12.5 µM. hit rate 0.54% among 310,000. AID 743445, 2014; in the data active = inhibition above about 50%
Casp6 inh = human caspase-6 inhibitors, primary screen, biochemical, VEID-R110 fluorescence, single point, set 2. inhibition, % at 12.5 µM. P55212. hit rate 0.53% among 350,000. purified caspase-6, Z-VEID-R110 cleavage fluorescence;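 active = mean inhibition across replicates at least about 35%, with every replicate also reaching that limit, limit read from the data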;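 also: 0% = median of neutral control wells and 100% = no fluorescence left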
TDP2 inh conf = human TDP2 enzyme inhibitors, retest, confirmation, biochemical, epi absorbance, recombinant enzyme. shares compounds with TDP2 absorb. absorbance read-out. inhibition, % at 12.8 µM. hit rate 22% among 1,100. AID 743263, 2014; in the data active = inhibition above about 25%;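 also: 0% = vehicle with enzyme and 100% = no enzyme buffer only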
IN multimer act = HIV-1 IN multimer formation enhancers, counter-screen for LEDGF/p75 integration inhibitor project, biochemical, TR-FRET | shares compounds with LEDGF integ inh | TR-FRET HIV-1 integrase multimerization | activation, % at 7.7 µM | hit rate 17% among 2,000 | AID 1053131, 2014; in the data active = activation above about 8.9%
TR-FRET interf = TR-FRET optical interference artefacts, confirmation, artefact control for LEDGF/p75-dependent integration inhibitor project, biochemical, HIV-1 IN multimerization | shares compounds with LEDGF integ inh | inhibition, % at 7.7 µM | 2,000 tested, under 10 active | TR-FRET optical interference counterscreen;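 active = inhibition above the mean over all tested compounds plus 3 SD, which no compound reached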;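 also: 0% = integrase with antibodies and DMSO and 100% = antibodies without integrase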
LEDGF integ conf = inhibitors of HIV-1 IN-LEDGF/p75 DNA integration, confirmation, biochemical, TR-FRET; shares compounds with LEDGF integ inh; TR-FRET LEDGF/p75-dependent HIV-1 integration; inhibition, % at 3.7 µM; hit rate 36% among 2,000; AID 1053136, 2014; in the data active = inhibition above about 14%
AlphaScreen art = AlphaScreen signal interference with preloaded methylated product, dose response, artefact control for NSD2 inhibitor project, biochemical, cherry-picked samples. AlphaScreen artifact counterscreen, preloaded methylated H4 peptide. shares compounds with NSD2 inh. AC35, µM (titrated, usually from 10 µM), without a hit: at the top dose activity change, negative = signal loss. hit rate 9.4% among 1,500. AID 1053174, 2014; call rule not given here
The depositor's hits bear a star; / = no result given. This is a sample that favours compounds with a hit; in the whole collection about 1.9% have one here.

SMILES | TDP2 absorb | LEDGF integ inh | MBD2 inh | UHRF1 MBD2 ctr | NSD2 inh | Casp6 inh | TDP2 inh conf | IN multimer act | TR-FRET interf | LEDGF integ conf | AlphaScreen art
CCOc1cc2c(cc1OCC)C(c1ccc(F)cc1)NCC2 (stereo not drawn) | 7.7 | -3.0 | -0.5 | 0.6 | 2.0 | -0.3 | / | / | / | / | /
Cc1ccc2[nH]c(O)c(N=NC(=O)c3ccc(NS(=O)(=O)c4cccs4)cc3)c2c1 | 7.5 | -0.7 | -8.2 | -3.6 | 0.3 | 0.5 | / | / | / | / | /
O=C(Cc1ccccc1)NC1(O)C(=O)c2ccccc2C1=O | 63.6* | 4.8 | -7.7 | -9.1 | 100.5* | 24.6 | 61.6* | / | / | / | 2.1%
C[C@@H]1CN([C@H](C)CO)S(=O)(=O)c2ccc(C#CC(C)(C)O)cc2O[C@@H]1CN(C)C(=O)CN(C)C | / | / | / | / | / | 0.0 | / | / | / | / | /
COC(=O)c1cccc(-c2ccc(C(c3c(C)[nH][nH]c3=O)c3c(C)[nH][nH]c3=O)o2)c1 | 57.0* | 13.5* | -2.5 | 14.9 | 106.7* | 15.7 | 32.3* | -0.5 | 1.8 | 10.6 | -5.0%
COc1ccc(NC(=O)Nc2cccc3c2O[C@@H](CN(C)C(=O)NC(C)C)[C@@H](C)CN([C@@H](C)CO)C3=O)cc1 | / | / | / | / | / | 1.6 | / | / | / | / | /
COc1ccc(/C=N/Nc2nnc(C)n2N)cc1OC | 53.8* | 48.2* | 2.7 | 8.3 | 110.8* | 22.1 | -3.2 | 0.4 | -1.2 | -14.4 | -2.7%
CO[C@H]1CN(C)C(=O)c2cc(NC(=O)C3CC3)ccc2OC[C@H](C)N(Cc2cccnc2)C[C@H]1C | / | / | / | / | / | 4.4 | / | / | / | / | /
CCOC(=O)c1c2c(n(Cc3ccccc3)c1C)C(=O)C(=O)c1ccccc1-2 | 51.2* | 17.0* | -9.4 | 1.6 | 62.8* | 12.2 | 73.1* | 2.5 | -8.8 | 72.4* | 9.34µM*
O=C(NCCCO)c1ccc2nc(-c3ccco3)c(-c3ccco3)nc2c1 | 40.4* | 53.3* | -4.9 | 17.3 | 106.9* | 55.3* | 31.2* | 50.1* | -177.6 | 70.2* | -2.0%
CCCNC(=O)N1[C@H](CO)[C@H](c2ccccc2)[C@@H]1CNC(C)=O | / | / | / | / | / | -0.5 | / | / | / | / | /
COc1ccc(NC(=O)N(C)C[C@H]2Oc3cc(C#CCC(C)C)ccc3S(=O)(=O)N([C@@H](C)CO)C[C@@H]2C)cc1 | / | / | / | / | / | 0.3 | / | / | / | / | /
CC(=S)/C=C1\Sc2ccccc2N1C | 1.3 | 2.4 | -7.8 | -8.8 | / | -0.6 | / | / | / | / | /
CC(=O)N1CCn2c3c(c(=O)c4cc(C)ccc42)CCC31 (stereo not drawn) | 34.5* | 20.0* | -7.4 | -1.4 | 96.5* | / | 49.5* | 0.2 | -0.8 | 23.5* | -1.1%
C/C(=C\C(=O)c1ccccc1)Nc1ccc(N2CCOCC2)cc1 | 33.4* | 21.8* | -4.6 | 1.2 | -0.4 | / | -5.9 | 3.0 | -10.6 | -7.5 | /

High-throughput results: PubChem BioAssay, several laboratories
